Experimental data published in PMC8566757 (Food Chemistry: X, 2021).

What was measured:
[1] = Scavenging of DPPH radicals and initial scavenging rate; settings: for DPPH activity: 20 min, 25 °C, pH 5.5
In short: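 DPPH (3 mM ethanolic stock) was mixed with 100 mM acetate buffer (pH 5.5) and ethanol. Test compound (10 mM DMSO stock) was added, with DMSO as control, and kept at 25 °C for 20 min. Absorbance was read at 517 nm (ε = 8.32 X 103). The initial rate came from the absorbance drop just after compound addition. Runs were done ≥3 times.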

xanthine oxidase [2] = target: T1, xanthine oxidase (Bos taurus, UniProt P80457); experiment: O2- generation catalyzed by XO; assay type: biochemical
T1 sequence (P80457 whole entry): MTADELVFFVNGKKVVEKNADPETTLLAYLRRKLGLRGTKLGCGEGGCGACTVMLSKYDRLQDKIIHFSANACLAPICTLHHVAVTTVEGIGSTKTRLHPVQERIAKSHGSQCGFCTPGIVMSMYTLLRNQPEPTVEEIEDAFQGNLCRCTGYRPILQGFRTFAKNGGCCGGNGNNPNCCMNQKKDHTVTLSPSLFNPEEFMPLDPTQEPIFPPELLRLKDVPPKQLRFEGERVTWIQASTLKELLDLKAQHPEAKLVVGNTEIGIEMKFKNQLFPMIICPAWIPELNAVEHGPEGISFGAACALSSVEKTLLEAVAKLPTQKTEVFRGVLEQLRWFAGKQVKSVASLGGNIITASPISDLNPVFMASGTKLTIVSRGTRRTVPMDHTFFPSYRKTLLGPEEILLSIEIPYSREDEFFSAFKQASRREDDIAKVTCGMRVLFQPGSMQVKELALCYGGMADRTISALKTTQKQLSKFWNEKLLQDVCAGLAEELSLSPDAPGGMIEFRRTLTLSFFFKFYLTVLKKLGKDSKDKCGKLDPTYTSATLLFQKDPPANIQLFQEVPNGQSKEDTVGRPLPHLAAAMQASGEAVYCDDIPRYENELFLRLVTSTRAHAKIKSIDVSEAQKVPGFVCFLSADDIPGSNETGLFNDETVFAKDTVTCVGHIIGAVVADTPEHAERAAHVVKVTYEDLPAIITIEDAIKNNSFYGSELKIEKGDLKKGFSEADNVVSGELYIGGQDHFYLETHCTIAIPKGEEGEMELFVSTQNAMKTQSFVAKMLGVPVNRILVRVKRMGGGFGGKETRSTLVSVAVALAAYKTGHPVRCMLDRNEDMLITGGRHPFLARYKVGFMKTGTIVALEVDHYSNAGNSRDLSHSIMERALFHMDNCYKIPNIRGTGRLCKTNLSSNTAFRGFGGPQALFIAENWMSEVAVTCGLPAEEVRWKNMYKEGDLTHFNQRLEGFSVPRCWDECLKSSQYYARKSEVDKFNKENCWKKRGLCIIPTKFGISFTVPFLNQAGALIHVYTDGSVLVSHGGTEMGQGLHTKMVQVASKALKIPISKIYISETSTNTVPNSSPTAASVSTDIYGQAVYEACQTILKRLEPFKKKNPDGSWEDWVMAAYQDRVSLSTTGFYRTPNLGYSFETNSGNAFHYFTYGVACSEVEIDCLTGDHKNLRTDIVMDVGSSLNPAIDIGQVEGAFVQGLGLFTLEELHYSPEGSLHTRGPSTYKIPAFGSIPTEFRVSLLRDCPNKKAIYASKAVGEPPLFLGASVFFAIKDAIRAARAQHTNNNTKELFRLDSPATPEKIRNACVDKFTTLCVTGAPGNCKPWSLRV

xanthine oxidase [3] = target: T1, xanthine oxidase; experiment: Uric acid formation catalyzed by XO; assay type: biochemical
In short: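 Xanthine oxidase (Grade IV) was run in 40 mM sodium carbonate with 0.1 mM EDTA, pH 10.0, at 25 °C. Xanthine was 0–200 µM, and test compound came from a 10 mM DMSO stock. Start with 0.04 unit XO and record uric acid at 293 nm for 60 s. Rate came from the linear rise, against a DMSO control. IC50 was taken at 200 µM xanthine. Mode and kinetic parameters were fitted from ≥3 separate runs.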

| IC50 (xanthine oxidase [2]) | Ki (xanthine oxidase [2]) | IC50 (xanthine oxidase [3]) | K’i, inhibition of O2- generation using xanthine oxidase (xanthine oxidase [2]; mixed type kinetics, xanthine 0 – 200 µM, pH 10.0) | Inhibition kinetics (mode) of O2- generation (xanthine oxidase [2]; xanthine 0 – 200 µM) | Ki (xanthine oxidase [3]) | Inhibition kinetics (mode) of uric acid formation (xanthine oxidase [3]; versus xanthine) | Structure (SMILES) | DPPH activity [1] | Initial rate of DPPH scavenging ([1]; after the addition of sample solution) |
| --- | --- | --- | --- | --- | --- | --- | --- | --- | --- |
| 49 ± 1 µM | 19 ± 2 µM | > 50 µM | – | – | – | – | OC[C@H]1O[C@@H](Oc2cc(O)cc(/C=C/c3ccc(O)cc3)c2)[C@H](O)[C@@H](O)[C@@H]1O [Resveratrol-3-glucoside (2), Resveratrol-3-glucoside] | 0.59 ± 0.15 DPPH molecules / a molecule of stilbene compound | – |
| 4.5 ± 0.4 µM | 2.2 ± 0.1 µM | 15 ± 5 µM | 21.1 ± 1.0 µM | mixed type | 6.7 ± 1.6 µM | – | Oc1cc(O)cc(/C=C/c2ccc(O)c(O)c2)c1 [Piceatannol (6), Piceatannol] | 2.45 ± 0.13 DPPH molecules / a molecule of stilbene compound | 3.75 µmol/L/s |
| 124 ± 16 µM | 43 ± 5 µM | > 50 µM | – | – | – | – | COc1cc(/C=C/c2ccc(O)cc2)cc(OC)c1 [Pterostilbene (5), Pterostilbene] | 0.74 ± 0.10 DPPH molecules / a molecule of stilbene compound | – |
| 21 ± 3 µM | 7.1 ± 1 µM | 34 ± 4 µM | – | – | 7.7 ± 0.7 µM | competitive inhibition | Oc1ccc(/C=C/c2cc(O)cc(O)c2)cc1 [Resveratrol (1), Resveratrol] | 0.72 ± 0.27 DPPH molecules / a molecule of stilbene compound | – |
